Data as given in ChEMBL document CHEMBL4513216, “Probing the Open Global Health Chemical Diversity Library for Multistage-Active Starting Points for Next-Generation Antimalarials” (ACS Infect Dis, 2020).

Experiment: Toxicity liver stage against HepG2, at 10uM
Assay type: cell-based
Parameters: test concentration 10 uM, cell line HepG2-A16-CD81EGFP
Details: human, HepG2-A16-CD81EGFP cells; read-out: INHIBITION
Outline: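 Uninfected HepG2-A16-CD81EGFP cells, 3 × 10^3 per well, 1536-well, plated on prespotted compound at 10 μM final, parasite-free screening media added to match infected plates; puromycin 10 μM positive, DMSO 0.5% negative; run in parallel with 48 h PbLuc assay at 37 °C, 5% CO2; viability by CellTiter-Glo luminescence, normalized to controls.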

Compound | cytotoxicity at 10 µM
O=C(NCc1cccnc1)c1cn(CCc2ccccc2)nn1 | 4.39%
Cc1c(C)n2c(SCC(=O)N3CCCCCC3)nnc2[nH]c1=O | 0.0868%
Cc1cc2nc(CN(C)c3ccccc3)cc(=O)n2o1 | 0.719%
Cc1ccc2cccc(Oc3nc(C)c(C(=O)O)s3)c2n1 | 6.39%
CC(C)CC1SCC(=O)Nc2c1cnn2-c1ccccc1F (stereo unspecified) | -8.62%
CCN1CCCC1CNC(=O)Cc1c(C)n[nH]c1-c1ccc(OC)cc1 (stereo unspecified) | -3.72%
CC(C)N1CCC(c2ccnc3c(C(=O)N4CCOCC4)ncn23)CC1 | -5.89%
O=C1CCCN1Cc1nnn2c1CN(c1ncccn1)CCC2 | -0.0499%
CN(C)C(=O)N1CCc2c(nnn2C)C1COCC1CC1 (stereo unspecified) | 12.6%
Cc1noc([C@H]2COC[C@H]3CN(C(=O)Cc4ccccc4F)C[C@H]32)n1 | -8.52%
CN(C)C(=O)C1OC2(CCN(C(=O)c3ccco3)CC2)c2ccccc21 (stereo unspecified) | 4.93%
O=c1cc(Cn2cncn2)nc2n1CCCN(Cc1ccsc1)C2 | -0.123%
O=C(c1cscn1)N1C[C@@H]2C[C@@H](c3nnc(C4CC4)o3)O[C@@H]2C1 | -16.9%
CCn1nc(C)c2ncnc(NCCCn3ccnc3)c21 | 10.3%
COc1cc(-c2n[nH]c(CC#N)n2)cc(OC)c1OC | -175%
CCc1nnc(Nc2cc(C)nc(C3CN(C(=O)C(C)C)CCO3)c2)s1 (stereo unspecified) | 7.25%
COCCN1CCCC(c2nccnc2-c2cccc(Cl)c2)C1 (stereo unspecified) | 3.99%
Cn1nccc1-c1cccc(CC2CCN(S(C)(=O)=O)C2)n1 (stereo unspecified) | 4.54%
CCCN(CCO)S(=O)(=O)c1ccc2[nH]c(=O)[nH]c2c1 | -0.24%
CN(C)S(=O)(=O)N1CCOC(c2cccc(-c3cncnc3)n2)C1 (stereo unspecified) | 3.71%
CS(=O)(=O)N1CCCC(Cc2ccnc(Nc3ccccn3)c2)C1 (stereo unspecified) | 5.46%
Cc1cc(C2CCCN(S(=O)(=O)c3cn(C)cn3)C2)ccn1 (stereo unspecified) | 3.42%
O=C(O)c1ccccc1-n1cnc(CN2CCc3ccccc3C2)c1 | 13.6%

Compound | cytotoxicity at 10 µM
CN(C)Cc1ccccc1Cn1cncc1-c1cnn(C)c1 | 6.16%
CCn1cc(C(=O)NCCc2nc(-c3ccc(C)cc3)n[nH]2)c(C)n1 | 9.03%
Cc1cc(C)nc(C2CCCN2C(=O)c2cnco2)n1 (stereo unspecified) | -1.45%
CN1CCCC(c2cccc(CCC(=O)NCC3(C)COC3)n2)C1 (stereo unspecified) | -8.24%
CNc1ncccc1CN1CCCCC1c1cc(C)n2ccnc2n1 (stereo unspecified) | -2.17%
COc1cc(OC)cc(-c2cc(N)on2)c1 | 7.79%
Fc1ccc(-c2noc(C3COCCO3)n2)cc1F (stereo unspecified) | -1.21%
COC(=O)N1CCCN(Cn2nc(C)c(Br)c2C)CC1 | 8.38%
Cc1noc(CNc2ccccc2CC(=O)N(C)C)n1 | 2.69%
Fc1cccc2c1CCC2NCc1cnc(N2CCOCC2)nc1 (stereo unspecified) | 5.42%
CC(C)c1ccc(O)c(C(=O)NCc2cc[nH]n2)c1 | -1.49%
CC(C(=O)Nc1cnn(CC(N)=O)c1)c1ccc(Cl)s1 (stereo unspecified) | 10.9%
CC(C)N(C)S(=O)(=O)N(C)Cc1cnn(C)c1 | 7.2%
Cc1cc(C(=O)Nc2ccc3c(ccn3CCN3CCOCC3)c2)on1 | 4.29%
CC1CCC(NC(=O)CNC2(c3ccc(Br)cc3)CCOCC2)CC1 (stereo unspecified) | 3.46%
Cc1cnn(CC2CCCN2CC(=O)Nc2nncs2)c1 (stereo unspecified) | -2.03%
Cc1ccc(-c2nc(CN3CCOC(Cn4cncn4)C3)cs2)o1 (stereo unspecified) | 4.5%
COc1cc(C(=O)NS(=O)(=O)c2cncc(Br)c2)ccc1C | -2.45%
Cc1ccc(C(=O)NCCCN(C)S(C)(=O)=O)cc1-n1cccc1 | -8.71%
Cc1ccc(C(=O)N2CCCC2c2nnc3n2CCCCC3)s1 (stereo unspecified) | -0.208%
Cc1nn(CC(C)C)c(N(C)C)c1CNCCC(=O)NC(C)C | 7.45%
Fc1ccc(OCCCN2CC(n3cccn3)C2)cc1 | 2.16%
CC(C)NC(=O)CN1CCSC2(CCCCC2)C1 | -13.7%

Compound | cytotoxicity at 10 µM
CCn1c(C)nnc1Sc1nn2cc(C)nc2s1 | -1.99%
N#Cc1ccc(OC2CCN(CC(=O)NCC3CCCO3)CC2)cc1 (stereo unspecified) | 34.8%
COCCC1(CNC(=O)NCC2CCC2)CCC1 | -10.1%
Cn1nccc1C(=O)NC(C)(C)c1noc(C(C)(C)C)n1 | 8.22%
Cc1nn(C)cc1CN(C)Cc1cc2c(cc1OC(F)F)OCO2 | -3.53%
CSCC(=O)N1CCCC1c1noc(C2CC2)n1 (stereo unspecified) | 17%
NC(=O)CN1CCC(NC(=O)c2ccn(-c3cccc(F)c3)n2)CC1 | 13.4%
Cc1ncncc1-c1ccnc(N)n1 | -7.22%
Cc1nccc(N2C[C@@H](CN3CCCC3)[C@@H](CO)C2)n1 | -3%
CC(C)n1ccnc1C1CCN(C(=O)c2ccccn2)CC1 | -2.85%
Cc1ncc(C)c(N2CCC(Cc3ccc(Cl)cc3)(C(=O)O)CC2)n1 | -6.28%
CCc1nc2ccccc2n1C(CC)C(=O)N(C)Cc1nc(C)c[nH]1 (stereo unspecified) | -2.53%
Cc1nccn1Cc1nnc(C2CCCN(c3ncccc3F)C2)n1C (stereo unspecified) | -4.93%
CCc1ccc(C(=O)N2CC[C@](C)(O)[C@H](C)C2)[nH]1 | 2.27%
CCn1cc(-c2cc(C(=O)N3CCOCC3)c3cc(Cl)ccc3n2)cn1 | -1.53%
CCn1cc(C(=O)NCCN2CCCc3ccccc32)c(C)n1 | 4.23%
Cc1nnc(CNC(=O)CC2CCc3ccccc32)o1 (stereo unspecified) | 1.58%
O=C(NCc1ccc2c(c1)CCCO2)C1CNCCO1 (stereo unspecified) | -7.49%
COCc1noc(CCNc2nc(CC3CC3)nc3c2CCNCC3)n1 | -4.1%
CCc1cc(N2CC(N3CCCCC3C)C2)n2nccc2n1 (stereo unspecified) | -4.85%
COCC(=O)N1C[C@H]2CNC[C@@]2(C(=O)NCc2cccc3[nH]ccc23)C1 | 6.65%
CCc1cccc(NC(=O)CCC(=O)N(C)Cc2nc(C)c[nH]2)c1 | -1.92%
CCCC(C)NCc1cnc(-c2cccc(C)c2)nc1 (stereo unspecified) | -11.7%

Compound | cytotoxicity at 10 µM
CS(=O)(=O)N1CCc2[nH]cnc2C12CCN(C(=O)c1ccccc1)CC2 | -2.66%
Cc1nc(-c2ccncc2)ncc1C(C)NC(=O)CN1CCCC1=O (stereo unspecified) | 1.74%
CCCc1nnc(NCCc2noc(C3CCC3)n2)o1 | -8.22%
CN1CCC(Oc2ccc(-n3ccnc3-c3nccn3C)cc2)CC1 | -7.41%
CN(C)CC(c1ccccc1)N(C)C(=O)c1cccc(NCC(=O)O)c1 (stereo unspecified) | 3.7%
Cc1cc(C(=O)N2CCCC(c3nccn3Cc3cscn3)C2)on1 (stereo unspecified) | -1.32%
COc1cccc2c1OCC(C(=O)N1CCC(N3CCOC3=O)CC1)C2 (stereo unspecified) | -19.7%
CN(C)C(=O)N1CCN(C(=O)C(c2ccccc2F)N(C)C)CC1 (stereo unspecified) | -0.665%
CCn1cc(S(=O)(=O)N(C)Cc2c(Br)cnn2CC)c(C)n1 | 3.3%
Cc1nc(-c2ccc(C(=O)O)cc2)cc(C2CCN(C(C)C)C2)n1 (stereo unspecified) | 6.62%
CCc1nccn1C1CCCN(C(=O)c2ccc(OC)c(OC)c2)C1 (stereo unspecified) | -20.6%
Cc1cnn(C2CCCN(C(=O)c3ccc(O)nc3)C2)c1 (stereo unspecified) | -2.78%
CC(C)OCCCNC(=O)CN1C=Nc2ccccc2S1(=O)=O | -5.44%
Cc1cnn(CC2CCCN2C(=O)c2c(C)noc2C)c1 (stereo unspecified) | -6.02%
Cc1nnc(NC(=O)CN(C)C2CCCN(c3cccnn3)C2)s1 (stereo unspecified) | -5.64%
CC(C)c1nnc2n1CCN(C(=O)CN(C)Cc1ccccc1)C2 | -5.17%
Cc1noc(C(C)N2CCN(CCOCC(F)(F)F)CC2)n1 (stereo unspecified) | -1.4%
Cc1csc(N2CCN(CC(=O)Nc3cc(C)nn3C)CC2C)n1 (stereo unspecified) | -10.2%
Cc1ccc(CC(=O)N2CCc3nnc(N(C)C)cc3C2)s1 | -9.01%
COc1ccc(NC(=O)N(CC2CCOC2)C2CC2)cn1 (stereo unspecified) | -6.95%
Cc1cc(C)n(-c2ccc(CNCc3ccc(F)c(F)c3)cn2)n1 | -8.77%
Cc1cscc1C(=O)N1CCCC1CC(=O)c1cnn(C)c1 (stereo unspecified) | -3.4%
Cc1cc(C)n(C2CCCN(C(=O)c3c[nH]c(=O)c(Cl)c3)C2)n1 (stereo unspecified) | -5.03%

Compound | cytotoxicity at 10 µM
CN(Cc1cnn(C)c1)C(=O)NCc1csc(Br)c1 | 0.568%
c1cnc(-c2nc(CN3CCC(c4ccn[nH]4)CC3)cs2)nc1 | -2.97%
O=C(NCc1ccco1)C1CCCN1Cc1nc(-c2ccco2)no1 (stereo unspecified) | -6.46%
CCc1ncc(C(=O)N2CCOCC2c2c(C)n[nH]c2C)s1 (stereo unspecified) | -5.61%
Cc1noc(C)c1CN(C)C(=O)NC1CCN(c2ncccn2)CC1 | -19.1%
CC(C)c1cc(NC(=O)CN2CCc3ccccc3C2)on1 | -4.89%
CC(=O)N(Cc1ncc(C)o1)C1CCN(CCCc2cnn(C)c2)C1 (stereo unspecified) | 8.11%
CN(C)CC1CN(c2ncnc3[nH]ccc23)CCO1 (stereo unspecified) | 0.89%
Cc1nn(C)c(C)c1C1CCCN1Cc1nc(C)c2ccccc2n1 (stereo unspecified) | -3.9%
O=C(CC1CCCCC1)N1CCN(C(=O)NCc2ccccn2)CC1 | -4.02%
Cc1cc(C)n(CC2CCCCN2Cc2cscn2)n1 (stereo unspecified) | 1.78%
CN(C)CCN1C[C@@H]2CN(C(=O)C3CCOC3)C[C@@H]2C1=O (stereo partly specified) | -5.18%
O=C([C@@H]1COC[C@H]2CN(CC3CC3)C[C@H]21)N1CCC(F)CC1 | 9.29%
O=C(NCc1ccccn1)[C@]12COC[C@H]1CN(C1CCC1)C2 | -6.82%
CN(C)C(=O)COC[C@@]12CCC[C@@H]1CN(C1CCC1)C2 | -1.25%
COc1ccc(CN2CC[C@H]3CO[C@H](CNC(=O)N(C)C)[C@H]3C2)cc1 | 1.07%
c1cncc(CN2CCCC3(COCCN(c4cnccn4)C3)C2)c1 (stereo unspecified) | -0.0653%
O=C(Nc1cccnc1)[C@@H]1CCO[C@@H]2CCN(Cc3cccnc3)C[C@@H]21 | 4.78%
CNc1nc(C(=O)N2C[C@@H]3CC[C@H]2CN(C2CCOCC2)C3)cs1 | 4.84%
